Data set [1] has as its system Leishmania donovani. The data set is described as follows: Reduction of parasitemia in Leishmania donovani LV82 promastigotes infected BALB/c mouse at 25 mg/kg/day, ip for 5 days relative to control. It is filed as functional. Further details: scale not given: the % may be the effect or the level left. Conditions: route intraperitoneal. The gist of the method:
(§1)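 Infected BALB/c mice were dosed i.p. once daily for 5 days, starting 7 days post-infection. Vehicles were 10% DMSO/70% cremophor-ethanol (3:1)/20% PBS, or PBS for miltefosine. On day 14, Giemsa-stained liver smears were scored as amastigotes per 1000 liver cells × liver weight (mg) and compared with vehicle controls. 4–5 mice per group, SD.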

Data set [2] deals with Leishmania donovani. In words: Antileishmanial activity against Leishmania donovani MHOM/SD/62/1S-CL2D axenic amastigotes after 3 days by tetrazolium dye based colorimetric assay. As to conditions: 72 h. It is filed as functional, organism-based. An outline of the steps: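 Axenic amastigotes adapted from promastigotes and kept in amastigote medium at 37 °C. 6 × 10^4 cells per well, 2-fold compound dilutions, 3 days at 37 °C in 5% CO2. Growth read as tetrazolium (CellTiter) absorbance at 490 nm several hours after dye addition. IC50 from a four-parameter dose-response fit. Three or more separate experiments.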

The test system of data set [3] is Leishmania donovani. In words: Antileishmanial activity against Leishmania donovani promastigotes assessed as induction of ROS production in by flow cytometric detection at 0.1 uM after 24 hrs. It counts as functional, organism-based. An outline of the steps:
(§2)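 Log-phase promastigotes were loaded with 10 µg/ml CM-H2DCFDA in FBS-free medium for 60 min at 25 °C. They were then resuspended at 1 × 10^6 cells/ml and exposed to compounds in 1% DMSO for 24 h. Fluorescence was read by flow cytometry on 10,000 cells and normalized to vehicle controls (=1.0). H2O2 250 µM served as positive control. Three experiments, SEM.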
(In general: In flow cytometry, cells or beads pass a laser one at a time.)

The test system of data set [4] is Leishmania donovani. In words: Antiparasitic activity against Leishmania donovani promastigotes assessed as reduction of membrane potential by rhodamine 123 assay. It counts as functional. An outline of the steps:
(§3)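 Promastigotes at 1 × 10^6 cells/ml were exposed to compounds in 1% DMSO for 24 h, at 10 µM and above. FCCP 100 µM for 2 h served as positive control. Cells were then stained with 1 µM rhodamine 123 for 1 h and read by flow cytometry. Results are % fluorescence reduction against vehicle controls. Three experiments, SEM.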

The subject of data set [5] is Leishmania donovani. The data set is described as follows: Reduction of parasitemia in Leishmania donovani LV82 promastigotes infected BALB/c mouse at 50 mg/kg/day, ip for 5 days relative to control. It counts as functional. Also on record: scale not given: the % may be the effect or the level left. Conditions: route intraperitoneal.
In data set [6] the test system is Leishmania amazonensis. In words: Antileishmanial activity against beta-lactamase transfected Leishmania amazonensis in CD1 mouse macrophages assessed as infected macrophages after 72 hrs. It is filed as functional, organism-based. The gist of the method: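 Starch-elicited peritoneal macrophages from CD-1 mice were plated at 1 × 10^6 cells/ml and adhered overnight. They were infected overnight at 34 °C with β-lactamase-expressing L. amazonensis (5 × 10^6 cells/ml) and washed. Twofold compound dilutions were applied for 72 h at 34 °C. Cells were lysed in 0.1% Triton X-100 with 100 µM nitrocefin for 4 h at 37 °C and read at A490. IC50 by four-parameter fit.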

For data set [7], the system named is Leishmania donovani. In words: Antileishmanial activity against Leishmania donovani promastigotes assessed as induction of ROS production in by flow cytometric detection at 100 uM after 24 hrs. It is filed as functional, organism-based. The gist of the method:
as §2

The subject of data set [8] is Leishmania donovani. The data set is described as follows: Antileishmanial activity against Leishmania donovani promastigotes assessed as induction of ROS production in by flow cytometric detection at 1 uM after 24 hrs. It is filed as functional, organism-based. The gist of the method:
as §2

A short description of data set [9]: Lipophilicity, log P of the compound. It is filed as physicochemical. Conditions: octanol/water. The gist of the method: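 clogP was calculated with the ChemAxon/Marvin program.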
Data set [10] concerns Vero. The data set is described as follows: Cytotoxicity against african green monkey Vero cells after 3 days by tetrazolium dye based colorimetric assay. As to conditions: Chlorocebus sabaeus, 72 h. It is filed as cell-based. An outline of the steps:
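Vero cells were grown in alpha-MEM with 10% HI-FBS. 1 × 10^3 cells per well received 2-fold compound dilutions for 3 days at 37 °C, 5% CO2. Growth was read as tetrazolium (CellTiter) absorbance at 490 nm. IC50 by four-parameter dose-response fit.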

Data set [11] is described as follows: Cytotoxicity against CD1 mouse macrophages at 13 uM after 72 hrs. It is filed as cell-based. As to conditions: macrophage.
For data set [12], the system named is Leishmania donovani. The data set is described as follows: Reduction of parasitemia in Leishmania donovani infected BALB/c mouse at 3 mg/kg/day, ip for 5 days relative to control. It is filed as functional. Further details: scale not given: the % may be the effect or the level left. As to conditions: route intraperitoneal. The gist of the method: as §1
Data set [13] can be described thus: Cytotoxicity against CD1 mouse macrophages assessed as infected macrophages at 3.1 uM after 72 hrs. As to conditions: macrophage. It counts as cell-based.
Data set [14] can be described thus: Cytotoxicity against CD1 mouse macrophages at 6.3 uM after 72 hrs. It counts as cell-based. Conditions: macrophage.
The subject of data set [15] is Leishmania donovani. The data set is described as follows: Antiparasitic activity against Leishmania donovani promastigotes assessed as reduction of membrane potential 10 uM by rhodamine 123 assay. It counts as functional. Also on record: scale not given: the % may be the effect or the level left. The gist of the method:
as §3

For data set [16], the system named is Leishmania donovani. In words: Antileishmanial activity against Leishmania donovani promastigotes assessed as induction of ROS production in by flow cytometric detection at 10 uM after 24 hrs. It counts as functional, organism-based. An outline of the steps:
as §2

22 compounds from ChEMBL document CHEMBL1140848, “Redox-active dinitrodiphenylthioethers against Leishmania: synthesis, structure-activity relationships and mechanism of action studies” (Bioorg Med Chem, 2009) can be followed below.

Active and inactive are the calls of the source. No cut-off for these calls is given here.

Take `COc1ccc(Sc2c([N+](=O)[O-])cc(C#N)cc2[N+](=O)[O-])cc1`: the Activity in data set [1] worked out at 28%.

As a reminder, the IC50 is the point on the concentration scale where inhibition reaches its midpoint. In the case of `CCSc1c([N+](=O)[O-])cc(C(F)(F)F)cc1[N+](=O)[O-]`, in data set [2], the IC50 stood at 98 µM.

A word on the logP: it is a log measure of how a compound divides between an organic and an aqueous phase. With `Cc1cc(Sc2c([N+](=O)[O-])cc(C(F)(F)F)cc2[N+](=O)[O-])c(Cl)cc1Cl`, the outcome in [3] and in [8] was inactive. Also, the figures for the Activity result in data set [4], in data set [5] and in data set [11] were “Dose-dependent effect”, -2% and “Toxic”, respectively. Further, the IC50 was 3.4 µM in data set [6], 0.56 µM in [2] and 9.7 µM in data set [10]. Moreover, in data set [7], the result was Active. For the same compound, the logP in data set [9] is 6.85.

With `CCCCCCCCCCCCCCCCOP(=O)([O-])OCC[N+](C)(C)C` [MILTEFOSINE], the Activity in [12] is reported as 41%.

With `O=[N+]([O-])c1cc(C(F)(F)F)cc([N+](=O)[O-])c1Sc1ccc(Cl)cc1Cl`, the IC50 was found to be 2.6 µM in [6], 0.4 µM in data set [2] and 4.3 µM in data set [10]. Besides, the Activity entry in [13] is reported as “Toxic”.

In data set [2], `O=[N+]([O-])c1cc(C(F)(F)F)cc([N+](=O)[O-])c1SC1CCCCC1` gave an IC50 of 35 µM.

Consider `COc1cc([C@@H]2c3cc4c(cc3[C@H](O)[C@H]3COC(=O)[C@H]23)OCO4)cc(OC)c1OC` [PODOFILOX], for which, in data set [10], the midpoint of inhibition, the IC50, lay at 0.023 µM.

As to `Cc1cccc(Sc2c([N+](=O)[O-])cc(C(F)(F)F)cc2[N+](=O)[O-])c1`, the Activity entry in data set [14] is “Toxic”. Moreover, the IC50 in data set [6] turned out to be 2.4 µM; in data set [2], 1.6 µM; in data set [10], 7.3 µM.

Compound `Cc1cc(Sc2ccc(C(F)(F)F)cc2[N+](=O)[O-])c(Cl)cc1Cl` displayed an IC50 in [2] of 98 µM.

`O=[N+]([O-])c1cc(C(F)(F)F)cc([N+](=O)[O-])c1Oc1ccc(Cl)cc1Cl` gave an IC50 in data set [2] of 3.4 µM.

In [2], `O=[N+]([O-])c1cc(C(F)(F)F)cc([N+](=O)[O-])c1Sc1ccc(O)cc1` returned an IC50 of 3.3 µM.

Turning to `Cc1cc(Sc2c(C(F)(F)F)cc(C(F)(F)F)cc2C(F)(F)F)c(Cl)cc1Cl`, half-maximal inhibition in [2] (IC50) was put at 100 µM.

As for `COc1ccc(Sc2c([N+](=O)[O-])cc(C(F)(F)F)cc2[N+](=O)[O-])cc1`, the IC50 turned out to be 5.1 µM in [6], 1.9 µM in data set [2] and 12 µM in data set [10].

Consider `Cc1cc(Sc2c([N+](=O)[O-])cc(C#N)cc2[N+](=O)[O-])c(Cl)cc1Cl`, for which the Activity is recorded as 90% in data set [15] and “Toxic” in data set [11]. For the same compound, the IC50 in data set [6] worked out at 5.8 µM; in data set [2], 1 µM; in [10], 11 µM. For the same compound, the result in data set [7] and in [16] was Active.

As for `O=C(O)c1ccccc1Sc1c([N+](=O)[O-])cc(C(F)(F)F)cc1[N+](=O)[O-]`, in [2], the midpoint of inhibition, the IC50, lay at 7.3 µM.

Regarding `Cc1cc(Sc2c([N+](=O)[O-])cccc2[N+](=O)[O-])c(Cl)cc1Cl`, the Activity in data set [4] is under 20%. Moreover, the IC50 in [2] came out at 23 µM.

With `Cc1cc(Sc2c([N+](=O)[O-])cc([N+](=O)[O-])cc2C(F)(F)F)c(Cl)cc1Cl`, the Activity entry in data set [14] was “Toxic”. Moreover, the IC50 in data set [6] is 1.8 µM; in data set [2], 0.62 µM; in [10], 5.2 µM.

In data set [2], `Cc1cc(Sc2ccc([N+](=O)[O-])cc2)c(Cl)cc1Cl` returned a half-maximal inhibitory concentration (IC50) of 88 µM.

For `Cc1cc(Sc2ncc(C(F)(F)F)cc2[N+](=O)[O-])c(Cl)cc1Cl`, in data set [2], inhibition was half-maximal at 59 µM (IC50).

Take `Cc1cc([N+](=O)[O-])c(Sc2cc(C)c(Cl)cc2Cl)c([N+](=O)[O-])c1`: the outcome in data set [3], in data set [8] and in data set [16] was inactive. Further, the Activity in data set [4] is under 20%. Moreover, the IC50 in data set [2] was over 200 µM.

In turn, `O=[N+]([O-])c1cc(C(F)(F)F)cc([N+](=O)[O-])c1Nc1ccc(Cl)cc1Cl` yielded an IC50 in [2] of 25 µM.

Take `O=[N+]([O-])c1cc(C(F)(F)F)cc([N+](=O)[O-])c1Sc1ccccc1`: the Activity result in data set [14] is listed as “Toxic”. For the same compound, the IC50 in [6] came out at 2.6 µM; in [2], 0.96 µM; in data set [10], 6 µM.
